# OX1R antag-1 = antagonists of human orexin 1 receptor (OX1R). AID 485270. OX1R-expressing cells, FRET antagonist read-out. inhibition, % at 6.6 µM. hit rate 1.8% among 330,000; in the data active = inhibition mostly above about 38%, no sharp cut-off; inactive = mostly below about 40%;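 note: 0% = agonist challenge alone and 100% = reference antagonist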
# OX1R antag-2 = human HCRTR1 antagonism; AID 434989; inhibition, % at 5 µM; O43613; CHO/OX1R cells, Fluo-8 calcium fluorescence, orexin A; hit rate 0.43% among 330,000;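 active = inhibition above its plate's threshold, mean inhibition of all tested compounds on the plate plus 3 SD, cut at about 37% in these data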;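 note: 0% = orexin A challenge wells and 100% = SB-334867-A antagonist wells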
# CHO parental Ca = signal in parental CHO cells, OX1R antagonist counter-screen | AID 463079 | parental CHO-K1, ATP-induced calcium, Fluo-8 fluorescence | hit rate 0.63% among 330,000 | inhibition, % at 5.6 µM;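 active = inhibition above that plate's mean sample inhibition plus 3 SD, cut at about 26% in these data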;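 note: 0% = ATP-challenged DMSO wells and 100% = DMSO wells without ATP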
#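 Material – parental CHO cells · Reagent – ATP stimulus · Compound – single nominal dose of 5.6 µM per compound · Detection – Fluo-8 fluorescence · Read-out basis – percent inhibition of calcium signal · Controls – ATP-challenged DMSO wells low, unchallenged DMSO wells high · Repeats – no replicates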
# GPR7 antag = antagonists of human GPR7 (neuropeptides B/W receptor 1). hit rate 1.1% among 290,000. P48145. inhibition, % at 4.4 µM. GPR7-expressing cells, fluorescence antagonist assay; in the data active = inhibition above about 16%, passing the limit was not always enough;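 note: cells stimulated with the agonist NPW; 0% = agonist with vehicle and 100% = vehicle without agonist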
# Target sequence (P48145 whole entry, looked up): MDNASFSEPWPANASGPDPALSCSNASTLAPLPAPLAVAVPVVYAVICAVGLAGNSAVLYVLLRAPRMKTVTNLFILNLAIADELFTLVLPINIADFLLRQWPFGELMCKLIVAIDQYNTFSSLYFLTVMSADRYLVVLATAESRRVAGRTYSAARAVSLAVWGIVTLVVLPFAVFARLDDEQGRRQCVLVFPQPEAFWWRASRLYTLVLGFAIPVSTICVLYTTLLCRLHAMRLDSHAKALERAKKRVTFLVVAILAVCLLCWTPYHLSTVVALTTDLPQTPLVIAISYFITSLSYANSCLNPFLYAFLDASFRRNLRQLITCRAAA
# GalR3 antag = blocks the human galanin receptor 3; O60755; hit rate 0.44% among 360,000; AID 651719; inhibition, % at 3 µM; HEK293 GalR3-CNG cAMP membrane potential fluorescence; galR3 body fused to GalR1 C-terminus;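 active = inhibition above the screen-wide average plus 3 SD, cut at about 13% in these data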;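 note: forskolin and galanin both at EC90 stimulate the cells; cAMP rise reported by CNG channel membrane potential dye signal; 0% = forskolin plus galanin with DMSO and 100% = forskolin alone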
# Target sequence (O60755 1-299 limits assumed): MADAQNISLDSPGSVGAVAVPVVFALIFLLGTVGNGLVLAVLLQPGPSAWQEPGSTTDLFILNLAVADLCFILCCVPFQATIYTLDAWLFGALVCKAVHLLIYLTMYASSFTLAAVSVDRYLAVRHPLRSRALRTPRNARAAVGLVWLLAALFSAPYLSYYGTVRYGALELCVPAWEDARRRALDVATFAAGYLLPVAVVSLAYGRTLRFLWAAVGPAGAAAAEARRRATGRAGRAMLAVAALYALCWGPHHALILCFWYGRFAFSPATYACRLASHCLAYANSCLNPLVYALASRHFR
# Active calls of the source: *; x = no result given. Most compounds without a hit are left out; they make up all but 3.1% or so of the library.
SMILES,OX1R antag-1,OX1R antag-2,CHO parental Ca,GPR7 antag,GalR3 antag
COc1ccc2cc3cc(C(=O)NCCN4CCc5ccccc5C4)oc3nc2c1,42*,-18,-11,-3,x
N=c1c(C(=O)NCC2CCCO2)cc2c(=O)n3ccccc3nc2n1Cc1ccccc1Cl (stereo not given),30,-4,-6,9,-10
CC(=O)Nc1cccc(NC(=O)c2cccc3cccnc23)c1,71*,14,-15,6,-8
O=C(NC1CCCCCCC1O)c1ccccc1 (stereo not given),x,x,x,x,-6
COCCN(C(=O)COC(=O)c1ccccc1NCc1ccco1)c1c(N)n(Cc2ccccc2)c(=O)[nH]c1=O,42*,-8,-21,x,0
CC(=O)c1cccc(NC(=O)C2CCCN(S(=O)(=O)c3cccc4cccnc34)C2)c1 (stereo not given),55*,-11,-10,-13,-1
COc1cc(OC)cc(C(=O)NCc2cc(C)nc3ccccc23)c1,63*,13,-24,-18,-5
O=C(NC(NC(=S)Nc1ccc(Cl)cc1Cl)C(Cl)(Cl)Cl)c1cccc([N+](=O)[O-])c1 (stereo not given),26,42*,41*,27,-10
CN(C(=O)COC(=O)CSc1ccc(C(N)=O)cc1[N+](=O)[O-])C1CCCCC1,47*,-13,-2,x,-6
CCOC(=O)C1CCCN(C(=O)c2ccccc2NS(=O)(=O)c2ccc(F)cc2)C1 (stereo not given),19,-24,-11,x,-1
CC(C)CN(CC(C)C)CC(O)COc1ccccc1Br (stereo not given),9,-26,-36,-6,-9
NS(=O)(=O)c1ccc(CCNC(=O)CN2CCN(Cc3cccc(C(F)(F)F)c3)CC2)cc1,10,-9,-8,-11,-7
COc1ccc(OC)c(CCNC(=O)Cn2sc3nc(C)cc(C)c3c2=O)c1,20,55*,49*,16*,x
COc1ccc(/C=N/N2C(=O)c3ccccc3C2=O)cc1,16,-2,1,-3,1
CC(C)Cn1c(N)c(C(=O)CSc2ccccc2)c(=O)n(C)c1=O,15,13,15,-6,1
O=C(C1CCN(c2ncnc3c2nc2n3CCCCC2)CC1)N1CCN(c2ccccc2F)CC1,13,-18,-25,-12,3
Brc1c(-c2ccccc2)nc2n1Cc1ccccc1-2,64*,-29,-25,-10,-2
CC[C@H](C)[C@H](NS(=O)(=O)c1ccc(C)cc1)C(=O)N1CCC(C(=O)N[C@H](C(=O)O)C(C)C)CC1,-3,-16,2,-11,x
CN(CC(=O)Nc1ccc(F)cc1)C(=O)COC(=O)/C=C/c1ccc(OC(F)F)cc1,10,-24,-11,x,2
CCc1ccc(C2CC(c3ccc(C)cc3)Nc3nc(N)nn32)cc1 (stereo not given),19,-22,-8,7,-1
Cc1ccc(/C=N/N(C)S(=O)(=O)c2ccc(C)cc2)cc1,10,-17,51*,-16,-8
O=C(COc1ccccc1/C=C1\SC(=S)NC1=O)Nc1ccc(F)cc1,57*,17,11,x,-6
O=C1c2ccccc2[C@@H]2C[C@@H](O)[C@H](Nc3cccc4ccccc34)CCN12,42*,5,-12,x,-3
COc1ccc(S(=O)(=O)N(CC(=O)N/N=C/c2cccs2)c2ccc(C)cc2)cc1OC,53,-6,-10,-2,1
O=C(COC(=O)CCS(=O)(=O)c1ccc(F)cc1)NC1CCCCC1,8,-15,-9,x,3
SMILES,OX1R antag-1,OX1R antag-2,CHO parental Ca,GPR7 antag,GalR3 antag
COc1ccc(C(=O)OCC(=O)N2CCCCC2)cc1[N+](=O)[O-],20,-11,-5,-2,-4
Cc1nc2ccccc2n1-c1ccccc1,12,-20,-8,-10,-4
CNc1ccc2c3c(cccc13)C(=O)N(C)C2=O,9,88*,79*,27,-14
CC(=O)c1sc(Nc2ccccn2)nc1C,73*,7,-4,5,-4
CC(C)(C)C(=O)NC(=S)NNC(=O)c1sc2ccccc2c1Cl,8,69*,40*,-8,x
S=C(NCCN1CCOCC1)NC1CCCCC1,0,-1,-28,-1,-1
CC(=O)Nc1ccc(NC(=O)C(=O)NCC(c2ccco2)N2CCc3ccccc3C2)cc1 (stereo not given),19,17,49*,x,-1
CCOc1ccc2c(c1)C(C)=CC(C)(C)N2S(=O)(=O)c1ccc(F)cc1,23,-11,-12,-18,-9
COc1cc(CNC2CCCCCCC2)cc(Cl)c1OC,16,-22,-29,18,-12
CC(CNC(=O)c1cc(COc2ccc3ncccc3c2)on1)c1ccccc1 (stereo not given),57*,33,58*,3,-2
COC(=O)CNC(=O)C(Cc1ccccc1)NS(=O)(=O)c1ccc2c(c1)c(=O)n(C)c(=O)n2C (stereo not given),14,6,-3,-18,-7
Cc1ccc(SCc2nc3ncccn3c2Br)cc1,15,-13,-11,0,1
O=C(NCC1CCCCC1)C1CCC(=O)N(CCc2cccc(F)c2)C1 (stereo not given),16,-28,-23,-7,-4
CCOC(=O)C1CCCN(c2ncnc3c2oc2ccccc23)C1 (stereo not given),89*,55*,40*,4,-1
CC(=O)NNC(=O)c1cc2sccc2s1,9,-10,7,-6,-1
Cc1nc2c(Br)cc(Br)cc2cc1O,55*,-14,5,9,1
CC(C)(C)c1csc(Sc2ncccc2[N+](=O)[O-])n1,11,-26,-11,-21,-1
COc1ccc(Cl)cc1NC(=O)CSc1nc2ccsc2c(=O)n1CC1CCC(C(=O)O)CC1 (stereo not given),33,2,-2,7,-7
COc1ccccc1NC(=O)c1ccccc1S(=O)(=O)c1ccccc1[N+](=O)[O-],58*,-9,-14,-7,-1
COc1ccc(/C=C2/SC(=S)NC2=O)cc1OCc1ccccc1,24,-22,-14,-15,-6
O=C(Nc1nc2n(n1)C(c1ccccc1)C=C(c1ccccc1)N2)c1ccco1 (stereo not given),50*,-16,-21,-11,-3
COc1cc(/C=C/C(=O)NC(=O)c2ccccc2O)ccc1OC(C)=O,66*,4,-13,-13,-2
NC(=O)c1ccc(N2CCCCCC2)c([N+](=O)[O-])c1,11,-5,1,-17,-1
O=C(Nc1ccccc1C(=O)Nc1nnc(C(F)(F)F)s1)c1ccccc1Cl,80*,37*,54*,3,-9
C=C(C)COc1ccc(-c2[nH]ncc2Oc2cccc(OC)c2)c(O)c1,13,31,75*,-18,-3
CCCn1c(=O)[nH]c(=O)c2c1nc(-c1cc([N+](=O)[O-])ccc1Cl)n2CCOC,41*,-24,-21,-8,-4
COc1ccccc1OCCSc1nnnn1-c1ccc(C)cc1,16,-41,40*,x,-1
CCN(c1ccc(NC(=O)COC(=O)C(C)N=C2NS(=O)(=O)c3ccccc32)cc1)C(C)C (stereo not given),x,x,x,x,1
CC1CCC(NC(=O)c2cccc(S(=O)(=O)N3CCN(c4ccccc4)CC3)c2)CC1 (stereo not given),12,-8,-9,x,-4
